Shown are actives, neighbours in structure and some others; about 2.4% of the full set was active somewhere.
L929 necroptosis = L929 zVAD cell death inhibition | L929 zVAD necroptosis rescue, ATP luminescence, 24 h; with zVAD 60 µM | viability rescue, % at 10 µM | 220,000 compounds, 0.38% hits | AID 1377;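 active = activation, scaled between plate controls, above about 75%, limit read from the data; inactive = activation under that limit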;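 note: 0% = zVAD with DMSO and 100% = DMSO alone without zVAD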
MDM2 E3 inh = Mdm2 E3 ligase (human) inhibition. Q00987. cell-based MDM2 ubiquitination luciferase reporter, 2 h; 0 = plate control, 100 = twice control, blank-subtracted. signal enhancement, % at 5 µM. 210,000 compounds, 0.11% hits;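 active = signal enhancement of 30% or more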;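 note: luminescence tracks abundance of the self-degrading MDM2-luciferase fusion protein; higher signal means inhibition of MDM2 E3 ligase activity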
Target sequence (Q00987 whole entry, looked up, the tested form may be a part): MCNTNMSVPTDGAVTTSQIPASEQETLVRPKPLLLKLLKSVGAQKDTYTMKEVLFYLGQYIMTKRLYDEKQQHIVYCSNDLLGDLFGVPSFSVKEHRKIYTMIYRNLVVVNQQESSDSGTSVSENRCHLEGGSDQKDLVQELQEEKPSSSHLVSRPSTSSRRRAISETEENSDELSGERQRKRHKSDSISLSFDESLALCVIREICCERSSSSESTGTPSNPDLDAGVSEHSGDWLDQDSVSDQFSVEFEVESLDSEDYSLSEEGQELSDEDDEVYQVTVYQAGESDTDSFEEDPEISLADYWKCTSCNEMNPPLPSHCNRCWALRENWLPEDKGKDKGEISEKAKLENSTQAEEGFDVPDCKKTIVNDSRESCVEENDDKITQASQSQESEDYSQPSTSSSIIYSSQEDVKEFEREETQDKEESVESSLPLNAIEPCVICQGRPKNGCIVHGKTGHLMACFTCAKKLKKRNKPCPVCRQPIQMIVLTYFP
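Assay system: mammalian cells stably expressing self-ubiquitinating, self-degrading MDM2 E3–luciferase fusion. Quantity: 2000 cells in each well. Medium: DMEM culture medium. Compound dosing: single-point 5 µM. Timing: cell settling 4 h, compound treatment 2 h, both 37 °C. Technique: luciferase luminescence. Read-out basis: percent signal gain over controls, blank-subtracted. Benchmarks: plate controls and plate blanks.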
Dynein transport = dynein cargo transport inhibition. 3617.4 mouse cells, GR-EGFP nuclear translocation imaging; test concentration mostly 20 µM; stimulated with dexamethasone, 1 µM; hits give low values. z-score, hits read low. 220,000 compounds, 0.47% hits;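 active = plate z-score of nuclear minus cytoplasmic receptor signal below a set negative limit, without overly bright fluorescence or cell loss, cut at about -3.5 in these data, passing the limit was not always enough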;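 note: z-score of nuclear minus cytoplasmic ring GR-EGFP intensity difference per well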
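Buffer or medium: tet-free, stripped-serum medium; Also added: dexamethasone, 1.0 µM final; Technique: high-content fluorescence imaging after fixation; Times: 48 h induction, 1 h compound, 30 min dex at 37 °C; Read-out: per-cell GR-EGFP intensity, nucleus versus surrounding cytoplasmic ring, well-averaged.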
Autophagy HCS = autophagy modulation, high-content screen. MEF GFP-LC3 puncta imaging; test concentration mostly 10 µM. calls only at 10 µM (by protocol). 190,000 compounds, 0.98% hits. AID 463193;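 active = percentage of spot-positive cells more than 3 SD above its plate mean, without a fluorescence outlier flag or 80% toxicity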;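 note: spot-positive cell cutoff set from DMSO-treated cells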
Hck-Nef inh = blocks Nef-activated human Hck kinase; P08631; Recombinant Hck-YEEI plus Nef, Z-Lyte FRET kinase assay; inhibition, % at 20 µM; 220,000 compounds, 0.68% hits;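 active = Hck-Nef kinase inhibition above about 50%, limit read from the data; inactive = inhibition below that limit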;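 note: 0% = DMSO with Hck plus Nef and 100% = Hck alone without Nef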
TNF death inh = inhibitors of TNF-alpha induced necroptosis in Jurkat FADD-/- cells; 220,000 compounds, 0.068% hits; Jurkat FADD-/- TNF necroptosis rescue, ATP luminescence, 24 h; 0 = TNF only, 100 = no-TNF cells; activation (protection from cell death), % at 10 µM;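 active = activation, meaning protection from cell death, of at least 50% relative to plate controls; inactive = activation below 50%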;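 note: necroptosis triggered by 40 ng/mL TNF-alpha added together with compound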
The depositor's hits bear a star; i = inactive; · = not tested or not shown; + = active, no number.

SMILES | L929 necroptosis | MDM2 E3 inh | Dynein transport | Autophagy HCS | Hck-Nef inh | TNF death inh
CCOc1cc(C2c3c(oc4cc(C)c(Cl)cc4c3=O)C(=O)N2Cc2ccco2)ccc1O (configuration not stated) | -0.6 | -4.2 | 1.1 | + | 7.3 | -0.3
COC(=O)c1ccc(NC(=O)CCN2CCN(c3ccccc3)CC2)cc1 | -0.1 | -8.3 | -0.88 | + | 1.6 | 2.5
Cc1nc(NCc2ccc3c(c2)OCO3)c2nnn(Cc3ccccc3)c2n1 | -1.2 | 4.4 | 0.672 | + | -8.3 | 1.5
CCOC(=O)c1sc(NC(=O)CCC(=O)O)nc1C | 2.5 | -13.0 | 0.138 | i | 16.0 | 0.6
O=C(O)c1ccccc1N/N=C\c1ccnc2ccccc12 | 0.2 | -64.5 | -0.116 | i | -1.5 | -2.7
CC1(C)CC(=O)C2=C(C1)Nc1nc(SCCN3CCOCC3)[nH]c(=O)c1C2c1cccs1 (configuration not stated) | -0.7 | 30.7* | 2.1 | i | 0.2 | -0.2
COc1ccc(CCn2c(O)cc3nn(-c4nc5ccccc5s4)c(=O)c-3c2C)cc1 | -1.2 | -9.2 | 0.0109 | · | 68.1* | -1.7
Cc1ccc(-c2noc(CCCC(=O)Nc3cccnc3)n2)cc1 | 0.6 | -5.7 | -0.82 | i | -6.5 | -4.7
COC(=O)Nc1sc2c(c1C(=O)NC1CC1)CCCCCC2 | 0.9 | -8.4 | -1.31 | i | -0.8 | -0.5
O=c1oc2c3c4c(cc2c2c1CCC2)OCCN4CCC3 | 0.1 | -8.0 | -0.408 | i | 96.9* | -4.1
O=c1oc2ccccc2n1CSc1nc2ccccc2s1 | 1.1 | -21.5 | -1.01 | i | -0.4 | 2.0
CCN1C(=O)/C(=C/N2CCc3ccccc32)SC1=S | -1.0 | · | -0.111 | + | 9.0 | -0.9
CCn1c(=O)c([N+](=O)[O-])c(NC2CCS(=O)(=O)C2)c2ccccc21 (configuration not stated) | 1.8 | -4.3 | -0.00985 | · | 17.9 | 3.5
Cc1cc(C)c(S(=O)(=O)c2ccccc2)c(OC(=O)c2cc(F)c(F)cc2Cl)n1 | 0.1 | 35.3* | -1.26 | i | -2.9 | -2.8
OCCC1CN(Cc2cnc(-c3cccc4ccccc34)nc2)CCN1C1CCCCC1 (configuration not stated) | 0.1 | 1.2 | 0.106 | + | 21.2 | 2.9
O=C(O)c1ccc(/C=N/Nc2cccc(C(F)(F)F)c2)cc1 | 3.0 | -9.0 | -0.356 | i | 7.2 | -1.1
Cc1onc(-c2ccccc2)c1NC(=O)N(CCC#N)Cc1cccs1 | -0.6 | -11.7 | 0.0697 | · | 18.6 | 1.3
Clc1ccc2c(c1)C(N1CCNCC1)Cc1ccccc1S2 (configuration not stated) | -3.2 | -7.9 | -4.5 | + | 8.3 | -18.2
CCn1c(Oc2ccc(F)cc2)nc2c1c(=O)n(C)c(=O)n2C | 1.0 | -1.8 | -0.74 | i | 16.5 | 2.0
O=C(NCc1cccnc1)c1cccc(F)c1 | 1.9 | -6.8 | -1.08 | + | 0.0 | 0.8
CC(C)Oc1cc2oc(=O)c3c(c2cc1Cl)CCC3 | 0.2 | -18.3 | -0.0285 | i | 3.3 | -1.0
CC(C)c1ccc2nc3sc(C(=O)N4CCc5ccccc5C4)c(N)c3cc2c1 | 0.5 | 12.3 | -1.12 | i | -3.7 | -1.2
O=S(=O)(c1ccc(Cl)c(Cl)c1)c1snnc1-c1ccccc1 | 0.1 | -17.2 | -3.96* | i | 4.9 | -22.9
COC(=O)Cc1c(C)c2ccc(OCC(=O)N3CCOCC3)cc2oc1=O | -0.1 | 9.6 | -0.239 | i | 0.5 | -1.3
Clc1cccc2c1Sc1ccccc1CC2N1CCNCC1 (configuration not stated) | -1.8 | -3.0 | 0.409 | i | 1.4 | -0.8
SMILES | L929 necroptosis | MDM2 E3 inh | Dynein transport | Autophagy HCS | Hck-Nef inh | TNF death inh
COc1cccc(C(c2nnnn2Cc2ccccc2)N2CCN(C3CCCC3)CC2)c1OC (configuration not stated) | 0.5 | · | 1.03 | + | -2.2 | -13.3
CC(c1ccccn1)N(Cc1ccco1)C(=S)Nc1cccc(F)c1 (configuration not stated) | -0.5 | · | -0.925 | i | 13.2 | -0.2
COc1ccc(-c2c(C)oc3c(CN4CCN(C)CC4)c(O)ccc3c2=O)cc1 | -0.1 | -4.9 | 0.486 | + | -5.5 | 1.1
Cc1cccc(C)c1NC(=S)N(c1ccccc1)C(C)C | 0.2 | -9.5 | 0.556 | i | 2.1 | 1.0
O=C(CCc1nc2ccccc2c(=O)[nH]1)NCc1ccccn1 | 1.5 | -5.2 | -0.791 | i | 11.3 | 0.6
CCC(CC)C1=NN2C(=N)/C(=C\c3cc(C)n(-c4cccc(C)c4)c3C)C(=O)N=C2S1 | 1.8 | -8.3 | -0.119 | + | 6.5 | 1.9
Cc1cc(CNC(=O)Cc2ccccc2)c2ccccc2n1 | 1.8 | 14.4 | -0.755 | + | 23.6 | 0.2
Cc1ccc(S(=O)(=O)NC(=O)NN2CCCCCC2)cc1 | 3.5 | · | 0.67 | + | 0.3 | -0.4
O=C(CCc1nc2ccccc2c(=O)[nH]1)NCc1ccco1 | 0.8 | -1.6 | -0.229 | + | 6.9 | 0.6
Cc1c(CN2CCCC(C(=O)c3cccc(OC(C)C)c3)C2)c(=O)n(-c2ccccc2)n1C (configuration not stated) | -1.3 | -7.7 | 1.27 | + | 15.2 | 1.2
Cc1nc2sc(C(=O)Nc3ccccc3Cc3ccccc3)c(C)c2c(=O)[nH]1 | 3.1 | -1.4 | 0.839 | · | -1.9 | -3.6
Cc1ccc(C)n1CCN1CCN(CC(=O)Nc2cc(C(F)(F)F)ccc2Cl)CC1 | 0.1 | 4.2 | -0.507 | + | -0.2 | -7.9
CCN(CC)C(=O)C[n+]1cccc(C(N)=O)c1 | 0.1 | 5.3 | 0.561 | i | 6.0 | 0.7
CSCCOC(=O)C1=C(C)Nc2ccc(C)cc2S1 | 0.4 | -25.6 | -0.825 | + | -1.0 | -0.6
NC(=O)c1c(NC(=O)C2COc3ccccc3O2)sc2c1CCN(Cc1ccccc1)C2 (configuration not stated) | -0.5 | -15.7 | 1 | + | 25.5 | 1.4
Cc1ccc2nc(COc3ccc(Cl)cc3)cc(=O)n2c1 | -1.0 | -50.8 | 1.21 | i | 21.7 | 0.8
Cc1ccc(NC(=O)c2cc(NC(=O)c3ccco3)ccc2N2CCOCC2)cc1Cl | 0.2 | -12.3 | -0.0684 | + | 5.4 | 3.2
CCc1cc2c(=O)c(-c3ccc4c(c3)OCCO4)c(C)oc2cc1OS(C)(=O)=O | 1.0 | -11.1 | -0.653 | i | -0.9 | 2.3
Cc1cc(C)cc(N(CC(=O)NC(C)(C)C)C(=O)CNC(=O)c2cccs2)c1 | 6.3 | 1.5 | 1.32 | i | 19.9 | 1.6
